This note sets out measurements from ChEMBL document CHEMBL3596157, “Heteroaromatic analogs of the resveratrol analog DMU-212 as potent anti-cancer agents” (2015).

Holding throughout (assay type): functional
In experiment [1] the test system is SR. Nature of the experiment: Growth inhibition of human SR cells after 48 hrs by SRB assay. In outline: (§1)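 NCI-60 panel cells; preliminary single-dose screen at 10−5 M, then five-dose testing at 10−4 to 10−8 M (tenfold steps) with 48 h exposure. SRB-stained optical density read before compound addition (time zero), after 48 h with compound, and with vehicle control. Percent growth is calculated against control. GI50 is the concentration giving 50% reduction in net growth relative to day-0 cell number.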

Experiment [2] is described as follows: Growth inhibition of human HCC2998 cells after 48 hrs by SRB assay. The note with it: HCC 2998, 48 h. In outline: (§2)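 NCI-60 panel screen. Cells exposed for 48 h to five concentrations (10−4, 10−5, 10−6, 10−7 and 10−8 M). Sulforhodamine B optical density is read just before compound addition (time zero) and after 48 h, for both treated and vehicle-control wells. Percent growth is calculated against control. GI50 is the concentration giving a 50% reduction in net cell growth relative to cell numbers on day 0.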

Experiment [3] relates to MDA-MB-435. Nature of the experiment: Growth inhibition of human MDA-MB-435 cells after 48 hrs by SRB assay. The note with it: MDA-MB-435, 48 h. In outline: as §2
For experiment [4], the system named is HOP-62. The experiment can be described thus: Growth inhibition of human HOP62 cells after 48 hrs by SRB assay. The note with it: HOP-62, 48 h. An outline of the steps:
as §2

Experiment [5] has as its system OVCAR-3. The experiment can be described thus: Growth inhibition of human OVCAR3 cells after 48 hrs by SRB assay. The note with it: OVCAR-3, 48 h. In outline:
as §2

Experiment [6] has as its system ACHN. The experiment can be described thus: Growth inhibition of human ACHN cells after 48 hrs by SRB assay. An outline of the steps:
as §2

The test system of experiment [7] is OVCAR-8. Nature of the experiment: Growth inhibition of human OVCAR8 cells after 48 hrs by SRB assay. The note with it: OVCAR-8, 48 h. In outline:
as §2

Experiment [8] concerns NCI-H460. Nature of the experiment: Growth inhibition of human NCI-H460 cells after 48 hrs by SRB assay. The note with it: NCI-H460, 48 h. In outline:
as §2

Experiment [9] has as its system HCT-116. Nature of the experiment: Growth inhibition of human HCT116 cells after 48 hrs by SRB assay. The note with it: HCT-116, 48 h. In outline:
as §2

In experiment [10] the test system is T47D. Nature of the experiment: Growth inhibition of human T47D cells after 48 hrs by SRB assay. An outline of the steps: as §1
The nature of experiment [11]: Growth inhibition of human SF295 cells after 48 hrs by SRB assay. The note with it: SF-295, 48 h. In outline:
as §2

Experiment [12] can be described thus: Growth inhibition of human BT549 cells after 48 hrs by SRB assay. The note with it: BT-549, 48 h. An outline of the steps: as §2
Experiment [13] has as its system CCRF-CEM. Nature of the experiment: Growth inhibition of human CCRF-CEM cells after 48 hrs by SRB assay. In outline: as §2
In experiment [14] the test system is PC-3. The experiment can be described thus: Growth inhibition of human PC3 cells after 48 hrs by SRB assay. The note with it: PC-3, 48 h. An outline of the steps: as §2
For experiment [15], the system named is TK-10. The experiment can be described thus: Growth inhibition of human TK10 cells after 48 hrs by SRB assay. The note with it: TK-10, 48 h. In outline: as §1

Turning to `COc1cc(/C=C/c2cc3ccccc3o2)cc(OC)c1OC`, the GI50 in experiment [1] stood at 94 nM; in experiment [2] it was 334 nM; in experiment [3], 78 nM; in [4], 775 nM; in [5] it was 429 nM; in experiment [6] it was 863 nM. The GI50 in experiment [7] came out at 2050 nM; in experiment [8] it was 416 nM; in experiment [9], 522 nM; in experiment [10] it was 693 nM; in experiment [11], 356 nM; in experiment [12] it was 1090 nM. The GI50 in [13] is 425 nM; in experiment [14], 524 nM; in experiment [15], 8460 nM.
